Source: ChEMBL document CHEMBL1151434 (Antimicrob Agents Chemother, 2007)
In brackets after ≈: the same amount, converted by molar mass.

Key:
Chlamydia trachomatis [1] = experiment: Antibacterial activity against 0.01 MOI wild type Chlamydia trachomatis L2/LGV/434/Bu infected in mouse L2 cells treated 2 hrs after infection measured on day 7 by plaque assay; format: functional
How it was run: (§1)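 Susceptibility measured in a plaque assay on confluent mouse fibroblast L2 cell monolayers in 60-mm dishes. The inoculum was 10^5 chlamydial PFU, equal to an MOI of 0.01. MIC was taken as the drug concentration that inhibited development of these 10^5 PFU.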

[2] = Biodistribution in healthy human epithelial lining fluid assessed as drug accumulation at 500 mg; format: ADME, organism-based; conditions: in vivo
Chlamydia trachomatis [3] = experiment: Antibacterial activity against azithromycin-tolerant 0.01 MOI Chlamydia trachomatis L2AZM#23 harboring mutation in bacterial ribosomal protein L4 infected in mouse L2 cells treated 2 hrs after infection measured on day 7 by plaque assay; format: functional; how it was run: as §1
Chlamydia trachomatis [4] = experiment: Antibacterial activity against azithromycin-tolerant 0.01 MOI Chlamydia trachomatis L2AZM#31 harboring mutation in bacterial ribosomal protein L4 infected in mouse L2 cells treated 2 hrs after infection measured on day 7 by plaque assay; format: functional; how it was run: as §1
Chlamydia psittaci 6BC = experiment: Antibacterial activity against 0.01 MOI wild type Chlamydia psittaci 6BC BCRB infected in mouse L2 cells treated 2 hrs after infection measured on day 7 by plaque assay; format: functional; how it was run: as §1

Question: Which results are given for `CC[C@H]1OC(=O)[C@H](C)[C@@H](O[C@H]2C[C@@](C)(OC)[C@@H](O)[C@H](C)O2)[C@H](C)[C@@H](O[C@@H]2O[C@H](C)C[C@H](N(C)C)[C@H]2O)[C@](C)(O)C[C@@H](C)CN(C)[C@H](C)[C@@H](O)[C@]1(C)O` [AZITHROMYCIN]?
Answer: MIC (Chlamydia trachomatis [1]): 0.1 µg/mL (≈ 0.134 µM); Drug uptake [2]: 2 µg/mL; MIC (Chlamydia trachomatis [3]): 0.8 µg/mL (≈ 1.07 µM); MIC (Chlamydia trachomatis [4]): 0.8 µg/mL (≈ 1.07 µM); MIC (Chlamydia psittaci 6BC): 0.1 µg/mL (≈ 0.134 µM)

Question: For `O=C(N[C@H](CO)[C@H](O)c1ccc([N+](=O)[O-])cc1)C(Cl)Cl` [CHLORAMPHENICOL], which MIC (Chlamydia trachomatis [1]) is on record?
Answer: The MIC was 0.4 µg/mL (≈ 1.24 µM).

Question: And the MIC (Chlamydia trachomatis [3])?
Answer: The MIC was 0.4 µg/mL (≈ 1.24 µM).

Question: What about the MIC (Chlamydia trachomatis [4]) of the same molecule?
Answer: Its MIC is 0.4 µg/mL (≈ 1.24 µM).

Question: With `CCC[C@@H]1C[C@@H](C(=O)N[C@@H]([C@H]2O[C@H](SC)[C@H](O)[C@@H](O)[C@H]2O)[C@H](C)Cl)N(C)C1` [CLINDAMYCIN] as the molecule, how does the MIC (Chlamydia trachomatis [1]) read?
Answer: Its MIC is 0.125 µg/mL (≈ 0.294 µM).

Question: And the MIC (Chlamydia trachomatis [3])?
Answer: The MIC was 0.5 µg/mL (≈ 1.18 µM).

Question: And the MIC (Chlamydia trachomatis [4])?
Answer: The MIC was 0.5 µg/mL (≈ 1.18 µM).

Question: What about the MIC (Chlamydia psittaci 6BC) of the same molecule?
Answer: Its MIC is 0.4 µg/mL (≈ 0.941 µM).

Question: Which MIC (Chlamydia trachomatis [1]) does the source give for `CC[C@H]1OC(=O)[C@H](C)[C@@H](O[C@H]2C[C@@](C)(OC)[C@@H](O)[C@H](C)O2)[C@H](C)[C@@H](O[C@@H]2O[C@H](C)C[C@H](N(C)C)[C@H]2O)[C@](C)(O)C[C@@H](C)C(=O)[C@H](C)[C@@H](O)[C@]1(C)O` [ERYTHROMYCIN] here?
Answer: The MIC was 0.2 µg/mL (≈ 0.273 µM).

Question: What about the MIC (Chlamydia trachomatis [3]) of the same molecule?
Answer: Its MIC is 0.8 µg/mL (≈ 1.09 µM).

Question: And the MIC (Chlamydia trachomatis [4])?
Answer: Its MIC is 0.8 µg/mL (≈ 1.09 µM).

Question: What about the MIC (Chlamydia psittaci 6BC) of the same molecule?
Answer: Its MIC is 0.2 µg/mL (≈ 0.273 µM).

Question: Which results are given for `CO[C@@H]1[C@@H](O[C@@H]2O[C@H](C)[C@@H](O[C@H]3C[C@@](C)(O)[C@@H](OC(=O)CC(C)C)[C@H](C)O3)[C@H](N(C)C)[C@H]2O)[C@@H](CC=O)C[C@@H](C)[C@@H](O)/C=C/C=C/C[C@@H](C)OC(=O)C[C@H]1OC(C)=O` [JOSAMYCIN]?
Answer: MIC (Chlamydia trachomatis [1]): 0.05 µg/mL (≈ 0.0604 µM); MIC (Chlamydia trachomatis [3]): 0.2 µg/mL (≈ 0.242 µM); MIC (Chlamydia trachomatis [4]): 0.2 µg/mL (≈ 0.242 µM); MIC (Chlamydia psittaci 6BC): 0.05 µg/mL (≈ 0.0604 µM)

Question: With SPIRAMYCIN as the molecule, how does the MIC (Chlamydia trachomatis [1]) read?
Answer: Its MIC is 0.8 µg/mL.

Question: What about the MIC (Chlamydia trachomatis [3]) of the same molecule?
Answer: The MIC was 4 µg/mL.

Question: And the MIC (Chlamydia trachomatis [4])?
Answer: Its MIC is 4 µg/mL.

Question: What about the MIC (Chlamydia psittaci 6BC) of the same molecule?
Answer: Its MIC is 1 µg/mL.
